From ChEMBL document CHEMBL1148286

How the values were obtained:
[1] = biological target: Transthyretin (Homo sapiens) (UniProt P02766); assay: Transthyretin (TTR) amyloidogenesis inhibition activity by employing an acid-mediated (pH 4.4) WTTTR amyloid fibril formation assay, at 3.6 uM conc.; format: functional
How it was run: (§1)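 WT TTR (3.6 µM tetramer) in 10 mM phosphate, 100 mM KCl, 1 mM EDTA pH 7.6, preincubated 30 min at 25 °C with compound from DMSO stock. Acidified to pH 4.4 with acetate buffer, then held 72 h at 37 °C without agitation. Turbidity read at 350 and 400 nm after vortexing. Expressed as % of the no-inhibitor control; triplicate.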

[2] = biological target: Transthyretin (Homo sapiens) (UniProt P02766); assay: Ability to bind TTR selectively over all other proteins in human blood plasma (equiv bound); format: cell-free
How it was run: (§2)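 Human blood plasma (1.0 mL) incubated with compound from 1.44 mM DMSO stock (final 10.8 µM) at 37 °C for 24 h with rocking. Pre-cleared with quenched sepharose, then TTR captured on anti-TTR antibody sepharose at 4 °C, washed with TSA/0.05% saponin and TSA. Eluted with 100 mM triethylamine pH 11.5. Ligand:TTR stoichiometry measured by reverse-phase HPLC (maximum 2 per tetramer).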

[3] = biological target: Transthyretin (Homo sapiens) (UniProt P02766); assay: Transthyretin (TTR) amyloidogenesis inhibition activity by employing an acid-mediated (pH 4.4) WTTTR amyloid fibril formation assay, at 7.2 uM conc.; format: functional; how it was run: as §1
[4] = biological target: Transthyretin (Homo sapiens) (UniProt P02766); assay: Ability to bind TTR selectively over all other proteins in human blood plasma (equiv bound); None observed; format: cell-free; how it was run: as §2
[5] = biological target: Transthyretin (Homo sapiens) (UniProt P02766); assay: The second dissociation constant for binding to WT TTR determined by isothermal titration calorimetry (25 C, pH 8.0)
[6] = biological target: Transthyretin (Homo sapiens) (UniProt P02766); assay: The first dissociation constant for binding to WT TTR determined by isothermal titration calorimetry (25 C, pH 8.0)

SMILES | Fibril formation [1] | Plasma selectivity [2] | Fibril formation [3] | other results
O=C(O)c1cccc(-c2cc(F)cc(F)c2)c1 | 35.7% | 0.23 | 5.6% | 
O=C(O)c1ccccc1-c1cc(Cl)cc(Cl)c1 |  |  | 45.4% | 
O=C(O)c1ccc(-c2cc(Cl)c(O)c(Cl)c2)cc1 | 25.8% | 0.26 | 3.8% | 
Oc1cccc(-c2ccccc2)c1 |  |  | 61.2% | 
O=C(O)c1ccc(-c2ccccc2)cc1 | 51.5% | 0.08 | 14.3% | 
O=Cc1ccccc1-c1cc(Cl)cc(Cl)c1 | 34.5% | 1.96 | 7.1% | 
Oc1cccc(-c2ccc(F)cc2)c1 |  |  | 46.3% | 
O=C(O)c1cccc(-c2cc(F)c(O)c(F)c2)c1 | 38.5% | None observed | 3.5% | 
O=C(O)c1cccc(-c2ccc(F)cc2F)c1 | 39.4% |  | 9.1% | Plasma selectivity [4]: None observed
O=C(O)c1cc(-c2ccccc2)ccc1O | 47.4% |  | 15.4% | Plasma selectivity [4]: None observed
O=C(O)c1ccc(-c2cc(F)c(O)c(F)c2)cc1 | 31.7% | 0.07 | 3.4% | 
Oc1cccc(-c2cc(F)cc(F)c2)c1 | 40.9% | 0.18 | 10.2% | 
O=C(O)c1ccc(-c2cc(Cl)cc(Cl)c2)cc1 | 41.2% | 1.56 | 4.9% | 
O=C(O)c1cccc(-c2c(F)cccc2F)c1 | 35.1% | 0.29 | 6.7% | 
O=C(O)c1cc(-c2ccccc2F)ccc1O | 38.7% | 0.07 | 2.5% | 
Fc1cc(F)cc(-c2ccccc2)c1 |  |  | 100% | 
Fc1ccc(-c2ccccc2)c(F)c1 |  |  | 100% | 
O=Cc1ccc(-c2cc(F)cc(F)c2)cc1 |  |  | 69.6% | 
OCc1cccc(-c2ccccc2)c1 |  |  | 85.5% | 
O=Cc1ccc(-c2ccccc2)cc1 |  |  | 93.5% | 
COc1ccc(-c2ccc(F)cc2F)cc1C(=O)O |  |  | 69.9% | 
O=C(O)c1cccc(-c2ccccc2)c1 |  |  | 30.8% | 
O=C(O)c1cc(-c2ccc(Cl)cc2Cl)ccc1O | 29.9% | 0.27 | 3.6% | 
O=C(O)c1cccc(-c2ccccc2F)c1 | 39.4% | None observed | 9.8% | 
OCc1ccccc1-c1ccccc1 |  |  | 81% | 
Clc1cc(Cl)cc(-c2ccccc2)c1 |  |  | 52.2% | 
O=C(O)c1cc(-c2ccc(F)cc2F)ccc1O | 37% |  | 3.4% | 
Fc1ccccc1-c1ccccc1 |  |  | 99.4% | 
OCc1ccc(-c2ccccc2)cc1 |  |  | 100% | 

Now from value to molecule, other results behind:

Fibril formation [1] | Plasma selectivity [2] | Fibril formation [3] | SMILES | other results
 |  | 25.4% | O=Cc1ccc(-c2cc(Cl)cc(Cl)c2)cc1 | 
 |  | 72.5% | O=Cc1ccccc1-c1ccccc1 | 
 |  | 13.3% | O=C(O)c1ccc(-c2ccc(F)cc2)cc1 | 
 |  | 32.4% | Oc1ccc(-c2ccc(F)cc2F)cc1 | 
30.6% | 1.3 | 4.4% | O=Cc1cccc(-c2cc(Cl)cc(Cl)c2)c1 | 
 |  | 38.5% | COC(=O)c1cc(-c2ccc(F)cc2F)ccc1O | 
30% | 0.89 | 3.3% | OCc1cccc(-c2cc(Cl)cc(Cl)c2)c1 | 
 |  | 15.7% | O=C(O)c1cccc(-c2ccc(F)cc2)c1 | 
 |  | 19.5% | Oc1cccc(-c2ccccc2F)c1 | 
33.6% |  | 7.7% | OCc1ccccc1-c1cc(Cl)cc(Cl)c1 | Plasma selectivity [4]: None observed
25.5% | 0.12 | 4.4% | O=C(O)c1cccc(-c2cc(Cl)c(O)c(Cl)c2)c1 | 
 |  | 16.4% | Oc1ccc(-c2cc(F)cc(F)c2)cc1 | 
 |  | 53.1% | Oc1ccc(-c2ccc(F)cc2)cc1 | 
35.5% | None observed | 1% | O=C(O)c1cc(-c2cc(F)cc(F)c2)ccc1O | 
32.7% | 0.8 | 3% | O=C(O)c1cccc(-c2cc(Cl)cc(Cl)c2)c1 | 
 |  | 64.3% | O=Cc1cccc(-c2cc(F)cc(F)c2)c1 | 
28.5% |  | 4.5% | O=C(O)c1ccc(-c2c(F)cccc2F)cc1 | Kd2 [5]: 1300 nM
38.7% | 0.09 | 2.6% | O=C(O)c1cc(-c2ccc(F)cc2)ccc1O | 
35.7% | 1.27 | 3.7% | O=C(O)c1ccc(-c2cc(F)cc(F)c2)cc1 | Kd1 [6]: 9 nM; Kd2 [5]: 1100 nM
38.9% | 0.54 | 5.9% | OCc1ccc(-c2cc(Cl)cc(Cl)c2)cc1 | 
 |  | 19.6% | Oc1ccc(-c2ccccc2F)cc1 | 
32.4% | 0.08 | 4.8% | O=C(O)c1ccc(-c2ccccc2F)cc1 | 
 |  | 100% | Fc1ccc(-c2ccccc2)cc1 | 
 |  | 35.4% | O=Cc1cccc(-c2ccccc2)c1 | 
32.6% | 0.2 | 2.6% | O=C(O)c1ccc(-c2ccc(F)cc2F)cc1 | 
 |  | 31.5% | Oc1cccc(-c2ccc(F)cc2F)c1 | 
